According to ChEMBL document CHEMBL1142314, “alpha- and beta-substituted phosphonate analogs of LPA as autotaxin inhibitors” (Bioorg Med Chem, 2008):

Key:
[1] = molecular target: Autotaxin (Homo sapiens) (UniProt Q13822); assay: Inhibition of autotaxin assessed as residual enzyme activity at 100 uM relative to control
Outline: (§1)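 ATX activity measured with the compound present at 1 μM, 10 μM or 100 μM. Activity without compound served as the standard (100%), and results are reported as percent residual ATX activity.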

[2] = molecular target: Autotaxin (Homo sapiens) (UniProt Q13822); assay: Inhibition of autotaxin assessed as residual enzyme activity at 10 uM relative to control; outline: as §1
[3] = molecular target: Autotaxin (Homo sapiens) (UniProt Q13822); assay: Inhibition of autotaxin assessed as residual enzyme activity at 1 uM relative to control; outline: as §1

Row | SMILES | Activity [1] [%] | Activity [2] [%] | Activity [3] [%]
1 | CCCCCCCCCCCCCCCC(=O)N1CCCC1C(=O)CP(=O)(O)O (stereo not given) | 9 | 18 | 49
2 | CCCCCCCCCCCCCCCC(=O)N1CCCC1C(O)CP(=O)(O)O (stereo not given) | 16 | 43 | 83
3 | CCCCCCCCCCCCCCCC(=O)NCC(=O)CP(=O)(O)O | 76 | 95 | 79
4 | CCCCCCCCCCCCCCCC(=O)NCC(O)CP(=O)(O)O (stereo not given) | 56 | 88 | 88
5 | CCCCCCCCCCCCCCCC(=O)N[C@@H](C)C(=O)CP(=O)(O)O | 72 | 67 | 60
6 | CCCCCCCCCCCCCCCC(=O)N[C@@H](CC(C)C)C(=O)CP(=O)(O)O | 25 | 48 | 89
7 | CCCCCCCCCCCCCCCC(=O)N[C@@H](Cc1c[nH]c2ccccc12)C(=O)CP(=O)(O)O | 28 | 70 | 91
8 | CCCCCCCCCCCCCCCC(=O)N[C@@H](Cc1ccc(OCc2ncc(C)c(OC)c2C)cc1)C(F)CP(=O)(O)O (stereo not given in full) | 11 | 22 | 59
9 | CCCCCCCCCCCCCCCC(=O)N[C@@H](Cc1ccc(OCc2ncc(C)c(OC)c2C)cc1)C[C@@H](O)P(=O)(O)O | 53 | 70 | 71
10 | CCCCCCCCCCCCCCCC(=O)N[C@@H](Cc1ccc(OCc2ncc(C)c(OC)c2C)cc1)C[C@H](O)P(=O)(O)O | 87 | 68 | 73
11 | CCCCCCCCCCCCCCCC(=O)N[C@H](C(=O)CP(=O)(O)O)C(C)C | 24 | 77 | 109
12 | CCCCCCCCCCCCCCCC(=O)N[C@@H](C)C(O)CP(=O)(O)O (mixture of isomers) | 25 | 14 | 50
13 | CCCCCCCCCCCCCCCC(=O)N[C@@H](Cc1ccc(OCc2ncc(C)c(OC)c2C)cc1)CC(F)P(=O)(O)O (mixture of isomers) | 25 | 68 | 74
14 | CCCCCCCCCCCCCCCC(=O)N[C@@H](Cc1cn(Cc2ccccc2)c2ccccc12)C(O)CP(=O)(O)O (mixture of isomers) | 28 | 35 | 80
15 | CCCCCCCCCCCCCCCC(=O)N[C@@H](Cc1cn(Cc2ncc(C)c(OC)c2C)c2ccccc12)C(O)CP(=O)(O)O (mixture of isomers) | 13 | 28 | 64
16 | CCCCCCCCCCCCCCCC(=O)N[C@@H](C(C)C)C(O)CP(=O)(O)O (single isomer, unassigned; diastereomer a) | 13 | 57 | 115
17 | CCCCCCCCCCCCCCCC(=O)N[C@@H](CC(C)C)C(O)CP(=O)(O)O (single isomer, unassigned; diastereomer a) | 23 | 53 | 68
18 | CCCCCCCCCCCCCCCC(=O)N[C@@H](Cc1c[nH]c2ccccc12)C(O)CP(=O)(O)O (single isomer, unassigned; diastereomer a) | 25 | 51 | 88
19 | CCCCCCCCCCCCCCCC(=O)N[C@@H](Cc1ccccc1)C(O)CP(=O)(O)O (single isomer, unassigned; diastereomer a) | 70 | 70 | 88
20 | CCCCCCCCCCCCCCCC(=O)N[C@@H](CC(C)C)C(O)CP(=O)(O)O (single isomer, unassigned; diastereomer b) | 52 | 64 | 93
21 | CCCCCCCCCCCCCCCC(=O)N[C@@H](COCc1ccccc1)C(O)CP(=O)(O)O (single isomer, unassigned; diastereomer b) | 61 | 46 | 78
22 | CCCCCCCCCCCCCCCC(=O)N[C@@H](C(C)C)C(O)CP(=O)(O)O (stereo in doubt; 32) | 23 | 78 | 72
23 | CCCCCCCCCCCCCCCC(=O)N[C@@H](Cc1ccccc1)C(O)CP(=O)(O)O (stereo in doubt; 37) | 67 | 99 | 92
24 | CCCCCCCCCCCCCCCC(=O)N[C@@H](Cc1c[nH]c2ccccc12)C(O)CP(=O)(O)O (stereo in doubt; 42) | 26 | 75 | 93
25 | CCCCCCCCCCCCCCCC(=O)N[C@@H](COCc1ccccc1)C(O)CP(=O)(O)O (stereo in doubt; 45) | 19 | 41 | 83
